These results are taken from ChEMBL document CHEMBL1123012, “Ellipticine derivatives with an affinity to the estrogen receptor, an approach to develop intercalating drugs with a specific effect on the hormone-dependent breast cancer” (J Med Chem, 1985).

For data set [1], the system named is Calf thymus DNA. In words: Inhibitory concentration against ethidium bromide binding to DNA. The format is nucleic-acid assay. Particulars: Bos taurus. A digest of the protocol: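 Fluorometric competition with ethidium bromide bound to sonicated calf thymus DNA, 20 °C, 0.02 M sodium acetate pH 5.5. Final DNA 2.5 × 10^-6 M (base pairs), ethidium 5 × 10^-6 M; competitor added in portions. Excitation 546 nm, emission 590 nm. Bound ethidium per base pair plotted vs rf (competitor/DNA bp). rf50 taken at 50% displacement of bound ethidium.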

For data set [2], the system named is L1210. Description: Lethal concentration required to reduce cloning efficiency of L1210 cell line to a factor of 0.37 after 24 hour exposure. It counts as cell-based. To be noted: mouse, l1210, 24 h.
For data set [3], the system named is L1210. Description: The effective dose against L1210 cell growth. To be noted: Mus musculus, read-out: ED50 (the source's name). The format is functional. A digest of the protocol:
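Exponentially growing L1210 cells (1 × 10^5/mL) in RPMI 1640 with 10% fetal calf serum, penicillin, streptomycin and 60 µM β-mercaptoethanol. Exposed to a range of drug concentrations in nonagitated suspension for 24 h at 37 °C, 5% CO2. Cells counted electronically; duplicate treated cultures compared with triplicate untreated controls. ED50 taken from percent inhibition plotted against log concentration.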

pEC50: −log10 of the molar value. Bounds are passed on as bounds.

As for `Cc1c2cc[n+](CC(=O)NCCCCCNCCOc3ccc(/C(=C(/Cl)c4ccccc4)c4ccccc4)cc3)cc2c(C)c2c1[nH]c1ccc(O)cc12.[Cl-]`, the rf50 in data set [1] worked out at 0.32. Besides, the Co in data set [2] was > 10 µM. The pEC50 in data set [3] is 5.40.
As to `COc1ccc2[nH]c3c(C)c4cc[n+](CC(=O)NCCCCCN(CCOc5ccc(/C(=C(/Cl)c6ccccc6)c6ccccc6)cc5)C(=O)C[n+]5ccc6c(C)c7[nH]c8ccc(OC)cc8c7c(C)c6c5)cc4c(C)c3c2c1`, in data set [1], the rf50 was 10.
On the same count and under the same terms, under `COc1ccc2[nH]c3c(C)c4cc[n+](CC(=O)NCCCCCNCCOc5ccc(/C(=C(/Cl)c6ccccc6)c6ccccc6)cc5)cc4c(C)c3c2c1` stands 0.86.
For `Cc1c2cc[n+](CC(=O)NCCCCCN(CCOc3ccc(/C(=C(/Cl)c4ccccc4)c4ccccc4)cc3)C(=O)C[n+]3ccc4c(C)c5[nH]c6ccc(O)cc6c5c(C)c4c3)cc2c(C)c2c1[nH]c1ccc(O)cc12.[Cl-].[Cl-]`, the rf50 in data set [1] came out at 4.8. Further, the Co in data set [2] is > 10 µM. Further, the pEC50 in data set [3] was 5.40.
In data set [1], `Cc1c2cc[n+](CCNC(=O)CC3(C)CC[C@H]4[C@@H]5CCc6cc(O)ccc6[C@H]5CC[C@@]43C)cc2c(C)c2c1[nH]c1ccccc12.[Br-]` (stereo partly specified) showed a rf50 of 1.5. The Co in data set [2] came out at 0.15 µM. For the same compound, in data set [3], the pEC50 is 6.30.
For `COc1ccc2[nH]c3c(C)c4cc[n+](CC(=O)N(CCCCCN)CCOc5ccc(/C(=C(/Cl)c6ccccc6)c6ccccc6)cc5)cc4c(C)c3c2c1.[Cl-]`, in that order: 0.7, 9 µM and 5.30.
`CCN(CC)CCOc1ccc(/C(=C(/Cl)c2ccccc2)c2ccccc2)cc1`: the rf50 in data set [1] came out at 20.
On the same count and under the same terms, under `CCN(CC)CCOc1ccc(/C(=C(\Cl)c2ccccc2)c2ccccc2)cc1` stands 20.
